In ChEMBL document CHEMBL3352366, “Synthesis and biological evaluation of 2,3-dihydroimidazo[1,2-a]benzimidazole derivatives against Leishmania donovani and Trypanosoma cruzi” (Eur J Med Chem, 2014):
Calls of active or inactive are those of the source. The rule behind the calls is not given here.

Assays:
[1] = Selectivity index, ratio of IC50 for human U2OS cells to IC50 for intracellular Trypanosoma cruzi; type: toxicity, cell-based; conditions: U2OS cells versus intracellular Trypanosoma cruzi, read-out: Selectivity Index
Procedure, shortened: (§1)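 U2OS cytotoxicity was measured in the same 48 h T. cruzi infection assay by counting host cell numbers in the DRAQ5-stained confocal images to give CC₅₀. SI was calculated from EC₅₀ and CC₅₀.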

[2] = Selectivity index, ratio of IC50 for human THP1 cells to IC50 for intracellular amastigote stage of Leishmania donovani MHOM/ET/67/HU3; type: toxicity, cell-based, THP-1; conditions: read-out: Selectivity Index
Procedure, shortened: (§2)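 Host THP-1 cytotoxicity was taken from the same intracellular amastigote images (PMA-differentiated, infected, 3-day compound exposure) by counting cell numbers normalized to 1 % DMSO. CC₅₀ is the average of duplicates; SI was calculated from EC₅₀ and CC₅₀.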

[3] = Cytotoxicity against human U2OS cells infected with intracellular Trypanosoma cruzi; type: cell-based; procedure, shortened: as §1
[4] = system: Leishmania donovani; test: Antileishmanial activity against intracellular amastigote stage of Leishmania donovani MHOM/ET/67/HU3 infected in human THP1 cells after 3 days by confocal microscopy; type: functional, organism-based; conditions: MHOM/ET/67/HU3, THP-1, 72 h
[5] = system: Trypanosoma cruzi; test: Antitrypanosomal activity against intracellular Trypanosoma cruzi infected in human U2OS cells after 48 hrs by confocal microscopy; type: functional, organism-based
Procedure, shortened: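 T. cruzi tissue-culture trypomastigotes were raised in LLC-MK2 cells. U2OS cells and parasites were mixed, dispensed onto compound plates and incubated 48 h at 37 °C, 5 % CO₂. Cells were fixed with 4 % paraformaldehyde, DRAQ5-stained and imaged by confocal microscopy to count parasites and infection ratio. Controls: benznidazole 400 µM and 1 % DMSO. EC₅₀ derived from infection ratio normalized to the controls.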

[6] = Cytotoxicity against human THP1 cells infected with intracellular amastigote stage of Leishmania donovani MHOM/ET/67/HU3; type: cell-based, THP-1; procedure, shortened: as §2
[7] = system: Leishmania donovani; test: Antileishmanial activity against extracellular promastigote stage of Leishmania donovani MHOM/ET/67/HU3 incubated for 28 hrs followed by additional 20 hrs incubation
[8] = system: Leishmania donovani; test: Antileishmanial activity against intracellular amastigote stage of Leishmania donovani MHOM/ET/67/HU3 infected in human THP1 cells assessed as reduction in parasite count at 12.5 uM after 3 days by confocal microscopy; type: functional, organism-based; conditions: THP-1
[9] = system: Trypanosoma cruzi; test: Antitrypanosomal activity against intracellular Trypanosoma cruzi infected in human U2OS cells assessed as reduction in parasite count at 400 uM after 48 hrs by confocal microscopy; type: functional, organism-based
[10] = system: Trypanosoma cruzi; test: Antitrypanosomal activity against intracellular Trypanosoma cruzi infected in human U2OS cells assessed as reduction in parasite count at 12.5 uM after 48 hrs by confocal microscopy; type: functional, organism-based
[11] = system: Trypanosoma cruzi; test: Antitrypanosomal activity against intracellular Trypanosoma cruzi infected in human U2OS cells assessed as reduction in parasite count at 6.25 uM after 48 hrs by confocal microscopy; type: functional, organism-based

SMILES	selectivity ratio [1]	selectivity ratio [2]	CC50 [3] [µM]	EC50 [4] [µM]	EC50 [5] [µM]	CC50 [6] [µM]	EC50 [7] [µM]	growth inhibition (GI) [8]	growth inhibition (GI) [9]	growth inhibition (GI) [10]	growth inhibition (GI) [11]	inhibition [5]
CCc1ccc(CN2C3=NCCN3c3ccccc32)cc1	> 1.48	> 1.19	> 50	42	33.7	> 50	–	–	–	–	–	–
c1ccc2c(c1)N1CCN=C1N2Cc1ccc(C2CCCCC2)cc1	3.81	4.19	6.1	5.4	1.6	22.8	1.71	–	–	–	–	–
Clc1ccc(-c2ccc(CN3C4=NCCN4c4ccccc43)cc2)cc1	1.7	1.46	9.36	13.7	5.56	20	–	–	–	–	–	–
CC(C)(C)c1ccc(CN2C3=NCCCN3c3ccccc32)cc1	> 16.2	> 3.98	> 50	12.5	3.09	> 50	2.73	–	–	–	–	–
COc1ccc(-c2ccc(CN3C4=NCCN4c4ccccc43)cc2)cc1	–	2.25	> 50	10.2	> 50	23	2.34	–	–	–	–	–
Cc1cc(C)cc(CN2C3=NCCN3c3ccccc32)c1	–	–	> 50	> 50	> 50	> 50	–	–	–	–	–	–
CCCCCCCCCCCCCCCCOP(=O)([O-])OCC[N+](C)(C)C [MILTEFOSINE]	–	3.91	–	4.83	–	18.9	11.1	Active	–	–	–	–
Cc1cc2c(cc1C)N(Cc1ccc(C(C)(C)C)cc1)C1=NCCN12	–	–	> 50	> 50	> 50	> 50	–	–	–	–	–	–
c1ccc(CN2C3=NCCN3c3ccccc32)nc1	–	–	> 50	> 50	> 50	> 50	–	–	–	–	–	–
Fc1ccc(F)c(-c2ccc(CN3C4=NCCN4c4ccccc43)cc2)c1	2.14	> 1.54	9.61	32.5	4.49	> 50	9.22	–	–	–	–	–
Fc1ccc(CN2C3=NCCN3c3ccccc32)cc1	–	–	> 50	> 50	> 50	> 50	–	–	–	–	–	–
CS(=O)(=O)c1ccc(CN2C3=NCCN3c3ccccc32)cc1	–	–	–	> 50	–	> 50	–	–	–	–	–	–
CC(C)(C)c1cccc(CN2C3=NCCN3c3ccccc32)c1	2.77	> 2.21	34.6	22.6	12.5	> 50	4.98	–	–	–	–	–
FC(F)(F)c1ccc(CN2C3=NCCN3c3ccccc32)cc1	> 3.75	–	> 50	> 50	13.4	> 50	–	–	–	–	–	–
c1ccc(Oc2ccc(CN3C4=NCCN4c4ccccc43)cc2)cc1	0.52	3.82	20	12.5	38.7	48	2.01	–	–	–	–	–
C[C@@H]1[C@H](O)[C@@H](C)/C=C/C=C/C=C/C=C/C=C/C=C/C=C/[C@H](O[C@@H]2O[C@H](C)[C@@H](O)[C@H](N)[C@@H]2O)C[C@@H]2O[C@](O)(C[C@@H](O)C[C@@H](O)[C@H](O)CC[C@@H](O)C[C@@H](O)CC(=O)O[C@H]1C)C[C@H](O)[C@H]2C(=O)O [AMPHOTERICIN B]	–	30.2	–	–	–	–	0.22	Active	–	–	–	–
CC(C)(C)c1ccc(OCCN2C3=NCCN3c3ccccc32)cc1	4.36	1.21	37.9	27.4	8.7	33.1	–	–	–	–	–	–

SMILES	selectivity ratio [1]	selectivity ratio [2]	CC50 [3] [µM]	EC50 [4] [µM]	EC50 [5] [µM]	CC50 [6] [µM]	EC50 [7] [µM]	growth inhibition (GI) [8]	growth inhibition (GI) [9]	growth inhibition (GI) [10]	growth inhibition (GI) [11]	inhibition [5]
CC(C)(C)c1ccc(C(=O)CN2C3=NCCN3c3ccccc32)cc1	> 1.39	> 1.27	> 50	39.4	36	> 50	–	–	–	–	–	–
O=C(Cn1ccnc1[N+](=O)[O-])NCc1ccccc1 [BENZNIDAZOLE]	> 2.42	–	> 50	–	20.7	–	–	–	Active	inactive	–	–
c1ccc(-c2ccc(CN3C4=NCCN4c4ccccc43)cc2)cc1	8.95	7.5	18.8	5.29	2.1	39.7	1.48	–	–	–	–	–
CC(C)(C)c1ccc(CN2C3=NC(=O)CN3c3ccccc32)cc1	–	–	> 50	> 50	> 50	> 50	–	–	–	–	–	–
N#Cc1ccc(CN2C3=NCCN3c3ccccc32)cc1	–	–	–	> 50	–	> 50	–	–	–	–	–	–
FC(F)(F)Oc1ccc(-c2ccc(CN3C4=NCCN4c4ccccc43)cc2)cc1	–	2.11	> 50	5.2	> 50	11	1.53	–	–	–	–	–
CC(C)(C)c1ccc(CN2C3=NCCN3c3ccccc32)cc1	33.2	> 16.4	36.5	3.05	1.1	> 50	1.25	Active	–	–	Active	Dose-dependent effect
FC(F)(F)Oc1ccc(CN2C3=NCCN3c3ccccc32)cc1	–	–	–	> 50	–	> 50	–	–	–	–	–	–
CC(C)(C)c1ccc(CN2C3=NCCN3c3cc(F)ccc32)cc1	6.07	> 3.57	50	14	8.24	> 50	1.26	–	–	–	–	–
Cc1ccc(-c2ccc(CN3C4=NCCN4c4ccccc43)cc2)cc1	1.38	1.52	10.3	17.8	7.45	27.1	1.75	–	–	–	–	–
CC(C)(C)c1ccc(CN2C3=NCCN3c3cc(Cl)ccc32)cc1	–	1.71	44.6	7.33	6.21	12.5	2.22	–	–	–	–	–
FC(F)(F)c1ccc(-c2ccc(CN3C4=NCCN4c4ccccc43)cc2)cc1	–	2.91	> 50	10.3	> 50	30	3.11	–	–	–	–	–
Fc1ccc(-c2ccc(CN3C4=NCCN4c4ccccc43)cc2)cc1	> 5.62	3.94	> 50	8.88	8.89	35	1.49	–	–	–	–	–
Cc1ccc2c(c1)N1CCN=C1N2Cc1ccc(C(C)(C)C)cc1	> 2.28	2.55	> 50	11	19.6	28.1	1.8	–	–	–	–	–
CC(C)c1ccc(CN2C3=NCCN3c3ccccc32)cc1	–	–	> 50	> 50	> 50	> 50	–	inactive	–	–	–	–
c1ccc(CN2C3=NCCN3c3ccccc32)cc1	–	–	–	> 50	–	> 50	–	–	–	–	–	–
CC(C)(C)c1ccc(CCN2C3=NCCN3c3ccccc32)cc1	1.65	> 1.98	21	25.3	12.7	> 50	20.8	–	–	–	–	–
